PKD1 inh = inhibitors of human PKD1 kinase; 200,000 tested, 0.056% active; inhibition, % (concentration not given with the values); PKD1 kinase fluorescence polarization assay; in the data active = inhibition above about 50%
ARFGAP1 inh = rat ARFGAP1 inhibition; 360,000 tested, 0.26% active; inhibition, % at 16.5 µM; Arfgap1-stimulated ARF1 GTP hydrolysis, GDP FP detection;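 active = inhibition above a per-plate limit, mean inhibition of low control wells plus 3 SD, cut at about 25% in these data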;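 note: 0% = DMSO wells with enzyme and 100% = wells lacking Arfgap1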
Target sequence (Q62848 1-136 limits assumed): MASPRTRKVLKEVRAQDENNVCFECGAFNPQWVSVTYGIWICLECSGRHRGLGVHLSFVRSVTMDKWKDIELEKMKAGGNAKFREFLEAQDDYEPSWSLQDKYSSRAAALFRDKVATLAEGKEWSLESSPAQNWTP
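system = rat Arfgap1 catalytic domain, aa 1-136 | technique = FP, GDP Alexa 633 tracer displaced from anti-GDP antibody, 620/688 nm | compound = one concentration, 16.5 µM, DMSO 1.26% | medium = HEPES-based buffer, pH 7.5 | timing = compound-enzyme preincubation 20 min, reaction 120 min, detection 60 min, 25 °C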
ASAP1 GAP inh = inhibitors of human ASAP1 ArfGAP activity | Q9ULH1 | ASAP1-stimulated ARF1 GTP hydrolysis, GDP FP detection | inhibition, % at 16.5 µM | 360,000 tested, 0.19% active | AID 624377; in the data active = inhibition above about 25%;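 note: 0% = vehicle with enzyme and substrate and 100% = no enzyme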
PP5 primary = blocks human protein phosphatase 5 activity; P53041; purified PP5c, OMFP substrate fluorescence; inhibition, % at 6.7 µM; 320,000 tested, 0.18% active; AID 1987;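 active = inhibition above the campaign's mean inhibition across all tested compounds plus 3 SD, cut at about 9.5% in these data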;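 note: 0% = DMSO only and 100% = 100 µM cantharidin control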
ARFGAP1 inh conf = confirmation of rat ARFGAP1 inhibitors; inhibition, % at 16.5 µM; shares compounds with ARFGAP1 inh; 890 tested, 30% active; ARFGAP1-stimulated ARF1 GTP hydrolysis, GDP tracer FP;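 active = average inhibition over triplicates above the hit cutoff set in the earlier primary screen, cut at about 25% in these data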;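 note: 0% = Arfgap1 plus ARF1-GTP with DMSO and 100% = wells lacking Arfgap1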
Target sequence (Q62848 whole entry, looked up): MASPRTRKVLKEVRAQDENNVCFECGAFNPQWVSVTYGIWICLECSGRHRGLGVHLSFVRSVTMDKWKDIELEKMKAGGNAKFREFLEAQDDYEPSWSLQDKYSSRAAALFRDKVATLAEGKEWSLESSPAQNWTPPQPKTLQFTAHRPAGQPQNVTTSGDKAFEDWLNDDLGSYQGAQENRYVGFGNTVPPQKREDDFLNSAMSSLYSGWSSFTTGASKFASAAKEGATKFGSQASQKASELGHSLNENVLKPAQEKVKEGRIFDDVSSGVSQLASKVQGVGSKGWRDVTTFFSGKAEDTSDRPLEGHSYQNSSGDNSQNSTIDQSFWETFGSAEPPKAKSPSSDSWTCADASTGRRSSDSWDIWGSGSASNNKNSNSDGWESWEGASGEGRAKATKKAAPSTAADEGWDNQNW
An asterisk follows results filed as active; nt = no result shown. An excerpt weighted towards active compounds, which were near 0.54% of everything screened.

SMILES	PKD1 inh	ARFGAP1 inh	ASAP1 GAP inh	PP5 primary	ARFGAP1 inh conf
CCOc1ccc2oc(C(=O)OCC(=O)N3CCCC(C)C3)c(C)c2c1 (stereo unspecified)	nt	33*	19	4	33*
O=[N+]([O-])c1ccc(N/N=C2\CC3CC=CC23)cc1 (stereo unspecified)	4	28*	7	0	3
Cc1ccc2nc(CN(C)C(=O)[C@H](CCc3ccccc3)NC(=O)[C@H]3O[C@@H](n4cnc5c(N)ncnc54)[C@H](O)[C@@H]3O)[nH]c2c1	nt	0	-1	nt	nt
CCOC(=O)[C@]12CCC=C1N(Cc1ccc3c(c1)OCO3)C(=O)[C@H](CC(=O)N1CCOCC1)C2	nt	-3	-4	nt	nt
COCCC1CCCCN1C(=O)c1cc(COc2cccc(C(C)=O)c2)on1 (stereo unspecified)	nt	25*	8	2	-11
CCn1c(CNC(=O)c2cccs2)nnc1SCC(=O)Nc1ccc(Cl)cc1	-1	31*	2	1	-3
O=C(O)CCC(=O)Nc1cccc(C(=O)Nc2cccc(Cl)c2)c1	2	63*	4	-2	0
CN(CCO)c1nc(N)c2c(N)nc3c(c2c1C#N)CC(=O)N3C1CCCC1	-1	nt	nt	6	nt
OC(c1ccccc1)(c1ccccc1)C1CCN(CCCOc2ccc(-c3ccncc3)cc2)CC1	nt	8	10	nt	nt
CCCCc1c(-c2ccccc2OC)ncn1Cc1ccc(F)c(F)c1	nt	5	3	nt	nt
Cc1nn(-c2ccccc2)c(N)c1N=Nc1ccccc1	-4	2	6	7	nt
Cc1ccc(S(=O)(=O)c2c(N)n(CCCO)c3nc4ccccc4nc23)cc1	-8	25	20	4	nt
COc1cc(/C=N/NC(=O)c2cccnc2)ccc1OS(=O)(=O)c1ccc(C)cc1	-7	11	-8	4	nt
OCCOCCNc1ncnc2sc(-c3ccccc3)cc12	-4	36*	3	0	1
CCOC(=O)CNC(=O)c1c(C)nn(C)c1Cl	-9	25*	6	-1	3
COC(=O)c1c(C)[nH]c(C)c1-c1ccccc1	7	25*	10	1	7
CCn1c(CSc2nc3ccccc3s2)nnc1SCC(=O)c1ccc(O)c(O)c1	-10	32*	-8	3	-1
O=C(Nc1ccccc1)OCCCCCOC(=O)Nc1ccccc1	nt	-1	2	0	nt
CCCNC(=O)Cn1cnc2sc(C(=O)N3CCCC(C(=O)OCC)C3)c(C)c2c1=O (stereo unspecified)	-4	nt	nt	2	nt
O=C(COC(=O)c1ccc([N+](=O)[O-])cc1)NC12CC3CC(CC(C3)C1)C2	nt	26*	-8	nt	-5
CCOC(=O)C1=C(Nc2ccc(Br)cc2)C(=O)N(CC)C1	nt	-7	2	nt	nt
O=C(N/N=C/c1ccc(Br)s1)c1ccccc1[N+](=O)[O-]	7	-10	-12	3	nt
CCOc1ccc(/C=N/n2c(C)nnc2C)cc1OC	-4	4	-2	0	nt
CCOC(=O)N1CCN(C(=O)C[C@H]2C[C@@]3(C(=O)OC)C(=C[C@H](C(C)(C)C)O[C@@H]3C)N(Cc3ccc4c(c3)OCO4)C2=O)CC1	nt	11	2	nt	nt
CN(Cc1ccccc1)C(=O)CN1CCN(S(=O)(=O)c2ccccc2F)CC1	nt	36*	-2	nt	5
SMILES	PKD1 inh	ARFGAP1 inh	ASAP1 GAP inh	PP5 primary	ARFGAP1 inh conf
N#Cc1cccnc1N1CCN(C(C(=O)NC2CCCC2)c2ccc(F)cc2)CC1 (stereo unspecified)	nt	-2	2	nt	nt
CCCCOCCCNC(=O)C[C@H]1C[C@@]2(C(=O)OC)C(=C[C@H](C(C)C)O[C@@H]2C2CC2)N(Cc2ccccc2)C1=O	nt	3	0	nt	nt
CCOC(=O)Cc1csc(NC(=O)CSc2ncnc3c2cnn3-c2ccccc2Cl)n1	4	35*	0	nt	1
O=Nc1c(-c2cccc([N+](=O)[O-])c2)nc2ncccn12	nt	26*	-13	2	-10
COc1cc2c(C#N)c(N3CCN(c4ccccc4OC)CC3)nc(N)c2c(N)n1	4	7	2	3	nt
O=C(NCc1ccco1)c1ccc(NC(=O)C2COc3ccccc3O2)cc1 (stereo unspecified)	-3	29*	10	3	6
COC(=O)c1cccc2c1-c1ccccc1/C2=N\NC(N)=O	nt	-11	12	2	nt
CCOC(=O)N1CCN(C(=O)CSc2nc(=O)n3cc(C)ccc3n2)CC1	nt	40*	20	2	38*
CCOc1ccc(-c2cc(C(=O)Nc3cccc(C(F)(F)F)c3)[nH]n2)c(C)c1	nt	2	-5	nt	nt
Cc1ccccc1CN1C(=O)c2ccccc2C1c1nnnn1-c1ccc2c(c1)OCCO2 (stereo unspecified)	nt	6	4	nt	nt
COc1cc2oc3ccc(C#Cc4ccc(N)cc4)cc3c(=O)c2cc1OC	nt	15	16	-1	nt
CCOC(=O)C(C)(C)N(Cc1cccc(C)c1)S(=O)(=O)c1cccc([N+](=O)[O-])c1	-8	35*	-11	5	1
Cc1c(C)n(-c2ccccc2)c2ncnc(NCCN(C)C)c12	nt	25*	11	2	-4
Oc1ccc(C=NNc2nc3ccccc3s2)c(O)c1	nt	30*	-3	nt	11
COC(=O)C1=C(C)N(Cc2cccc(C(F)(F)F)c2)C(=NCc2ccc3c(c2)OCO3)NC1c1ccccc1 (stereo unspecified)	nt	-2	-7	nt	nt
COc1ccc(/C=C2\SC(=O)N(CC(=O)Nc3ccc(O)cc3)C2=O)cc1OC	nt	9	-7	nt	nt
O=C(Nc1ccc2nc(-c3ccccc3)[nH]c2c1)c1ccco1	-1	-4	3	2	nt
O=C(O)c1ccc(CSc2nc3ccccc3[nH]2)cc1	nt	29*	-16	0	-3
CC(C)NC(=O)c1ccccc1NC(=O)CN(c1ccc2c(c1)OCO2)S(C)(=O)=O	6	30*	-13	2	3
Cc1ccc(CSc2ncnc3ccccc23)cc1	-3	25*	1	3	-2
